What was measured:
[1] = test system: SF-268; experiment: Antiproliferative activity against human SF268 cells assessed as cell growth at 100 uM after 48 hrs by alamar blue assay; type: functional; details: SF-268, 48 h, read-out: Activity
Summary of the method: (§1)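 DTP three cell line one-dose prescreen: MCF7 (breast), NCI-H460 (lung), SF-268 (CNS). Cells inoculated and preincubated in microtiter plate, then single concentration of test agent added, 48 h incubation. Alamar blue endpoint. Growth expressed as percent of untreated control cells.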

[2] = test system: MCF7; experiment: Antiproliferative activity against human MCF7 cells assessed as cell growth at 100 uM after 48 hrs by alamar blue assay; type: functional; details: MCF7, 48 h, read-out: Activity; summary of the method: as §1
[3] = test system: NCI-H460; experiment: Antiproliferative activity against human NCI-H460 cells assessed as cell growth at 100 uM after 48 hrs by alamar blue assay; type: functional; details: NCI-H460, 48 h, read-out: Activity; summary of the method: as §1
[4] = Antiproliferative activity against MRP1-expressing human DLKP cells after 5 days by acid phosphatase assay; type: functional, cell-based; details: 120 h
Summary of the method: (§2)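 Cell lines DLKP, DLKP-A and HT-144, seeded at 1 × 10³ cells/well (DLKP and DLKP-A) or 3 × 10³ cells/well (HT-144, higher density needed for cell-contact-dependent growth). 5 day drug exposure. Compounds tested alone and in combination with the P-gp/MRP1 substrate epirubicin. Read-out is cell proliferation (%) relative to untreated control.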

[5] = Antiproliferative activity against P-gp expressing human DLKP-A cells assessed as cell proliferation at 10 uM after 5 days by acid phosphatase assay; type: functional; details: for growth at 10 µM: Homo sapiens, DLKP-A, 120 h, read-out: Activity; summary of the method: as §2
[6] = Antiproliferative activity against MRP1-expressing human DLKP cells assessed as cell proliferation at 10 uM after 5 days by acid phosphatase assay; type: functional; details: 120 h, read-out: Activity; summary of the method: as §2
[7] = Solubility of the compound in cell media; details: cell culture media
[8] = Solubility in DMSO-containing medium; type: physicochemical
Summary of the method: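 Compounds were solubilised in a minimum amount of DMSO, then solubility was tested in culture media. A minimum concentration of 0.5 mg/ml in media was required before biological evaluation.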

[9] = Antiproliferative activity against P-gp expressing human DLKP-A cells after 5 days by acid phosphatase assay; type: functional, cell-based; details: 120 h; summary of the method: as §2
[10] = Antiproliferative activity against P-gp expressing human DLKP-A cells assessed as cell proliferation at 5 uM after 5 days by acid phosphatase assay; type: functional; details: 120 h, read-out: Activity; summary of the method: as §2
[11] = Antiproliferative activity against MRP1-expressing human DLKP cells assessed as cell proliferation at 5 uM after 5 days by acid phosphatase assay; type: functional; details: 120 h, read-out: Activity; summary of the method: as §2
[12] = test system: HT-144; experiment: Antiproliferative activity against human HT144 cells assessed as cell proliferation at 20 uM after 5 days by acid phosphatase assay; type: functional; details: HT-144, 120 h, read-out: Activity; summary of the method: as §2
[13] = test system: HT-144; experiment: Antiproliferative activity against human HT144 cells after 5 days by acid phosphatase assay; type: functional, cell-based; details: HT-144, 120 h; summary of the method: as §2
[14] = Aqueous solubility of the compound; type: physicochemical; details: buffer
[15] = test system: SK-OV-3; experiment: Anticancer activity against human SKOV3 cells; type: functional, cell-based
Summary of the method: (§3)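 NCI 60 human tumour cell line panel; GI50, IC50, LC50 and TGI values calculated for each cell line.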

[16] = test system: DU-145; experiment: Anticancer activity against human DU145 cells; type: functional, cell-based; summary of the method: as §3
[17] = test system: HL-60(TB); experiment: Anticancer activity against human HL-60(TB) cells; type: functional, cell-based
Summary of the method: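 Tested in the DTP 60 human tumour cell line panel, which covers leukaemia, lung, colon, CNS, melanoma, ovarian, renal, prostate and breast lines. GI50, IC50, LC50 and TGI were calculated for each cell line.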

[18] = test system: SNB-75; experiment: Anticancer activity against human SNB75 cells; type: functional, cell-based; summary of the method: as §3
[19] = test system: SK-MEL-28; experiment: Anticancer activity against human SK-MEL-28 cells; type: functional, cell-based; summary of the method: as §3
[20] = test system: T47D; experiment: Anticancer activity against human T47D cells; type: functional, cell-based; summary of the method: as §3
[21] = test system: RXF 393; experiment: Anticancer activity against human RXF393 cells; type: functional, cell-based; summary of the method: as §3
[22] = test system: EKVX; experiment: Anticancer activity against human EKVX cells; type: functional, cell-based; summary of the method: as §3
[23] = test system: HT-29; experiment: Anticancer activity against human HT-29 cells; type: functional, cell-based; summary of the method: as §3
[24] = Antiproliferative activity against MRP1-expressing human DLKP cells assessed as cell proliferation at 0.01 uM after 5 days by acid phosphatase assay; type: functional; details: 120 h, read-out: Activity; summary of the method: as §2
[25] = Antiproliferative activity against P-gp expressing human DLKP-A cells assessed as cell proliferation at 1.5 uM after 5 days by acid phosphatase assay; type: functional; details: 120 h, read-out: Activity; summary of the method: as §2
[26] = test system: HT-144; experiment: Antiproliferative activity against human HT144 cells assessed as cell proliferation at 0.005 uM after 5 days by acid phosphatase assay; type: functional; details: HT-144, 120 h, read-out: Activity; summary of the method: as §2

Molecule COc1ccc(/C=C/c2cc(F)cc(F)c2)cc1 has a growth at 100 µM [1] of 111%, a growth at 100 µM [2] of 84% and a growth at 100 µM [3] of 105%.
COc1cc(/C=C/c2ccc(F)cc2)cc(OC)c1 showed a growth at 100 µM [1] of 105%, a growth at 100 µM [2] of 67% and a growth at 100 µM [3] of 60%.
Molecule Fc1ccc(/C=C/c2cc(F)cc(F)c2)cc1 has a growth at 100 µM [1] of 111%, a growth at 100 µM [2] of 82% and a growth at 100 µM [3] of 101%.
CC(=O)Nc1ccc(/C=C/c2cc(F)cc(F)c2)cc1 showed an IC50 [4] of 39 µM, a growth at 10 µM [5] of 78% and a growth at 10 µM [6] of 75%. The solubility [7] was “Soluble” and the solubility [8] was “Soluble”.
CC(=O)Nc1cc(/C=C/c2ccc(F)cc2)cc(NC(C)=O)c1 showed an IC50 [4] of 50 µM, a growth at 10 µM [5] of 96% and a growth at 10 µM [6] of 94%. For the same molecule, the IC50 [9] was over 50 µM, the solubility [7] was “Soluble” and the solubility [8] was “Soluble”.
For Nc1cc(N)cc(/C=C/c2ccc(F)cc2)c1, the IC50 [4] was over 50 µM, the growth at 10 µM [5] was 98% and the growth at 10 µM [6] was 87%. For the same molecule, the IC50 [9] was over 50 µM, the solubility [7] was “Soluble” and the solubility [8] was “Soluble”.
Work on CC(=O)Oc1cc(/C=C/c2ccc(F)cc2)cc(OC(C)=O)c1 yielded an IC50 [4] of 25 µM, a growth at 5 µM [10] of 89% and a growth at 5 µM [11] of 100%. For the same molecule, the IC50 [9] was 19 µM, the growth at 20 µM [12] was 100% and the IC50 [13] was 56 µM. For the same molecule, the solubility [7] was “Soluble” and the solubility [8] was “Soluble”.
With NCC(=O)Nc1ccc(/C=C/c2cc(F)cc(F)c2)cc1.O=C(O)C(F)(F)F the solubility [14] was “Soluble” and the solubility [8] was “Soluble”.
For O=C(Nc1cc(/C=C/c2ccc(F)cc2)cc(NC(=O)C(F)(F)F)c1)C(F)(F)F, the IC50 [4] was 28 µM, the growth at 10 µM [5] was 84% and the growth at 10 µM [6] was 95%. The IC50 [9] was 20 µM, the solubility [7] was “Soluble” and the solubility [8] was “Soluble”.
Molecule Oc1ccc(/C=C/c2cc(F)cc(F)c2)cc1 has an IC50 [4] of 6 µM, a growth at 5 µM [10] of 85% and a growth at 5 µM [11] of 74%. For the same molecule, the IC50 [9] was 14 µM, the growth at 20 µM [12] was 105% and the IC50 [13] was 59 µM. For the same molecule, the solubility [7] was “Soluble” and the solubility [8] was “Soluble”.
In the case of CC(=O)Oc1cc(O)cc(/C=C/c2ccc(F)cc2)c1, the IC50 [4] is reported as 21 µM, the growth at 5 µM [10] is reported as 90% and the growth at 5 µM [11] is reported as 98%. For the same molecule, the IC50 [9] was 21 µM, the growth at 20 µM [12] was 110% and the IC50 [13] was 54 µM. For the same molecule, the solubility [7] was “Soluble” and the solubility [8] was “Soluble”.
With CC(=O)Oc1ccc(/C=C/c2cc(F)cc(F)c2)cc1 the IC50 [4] was 7 µM, the GI50 [15] was 96.5 µM and the IC50 [15] was 83.1 µM. For the same molecule, the GI50 [16] was 128 µM, the IC50 [16] was 100 µM and the GI50 [17] was 117 µM. It also gave an IC50 [17] of 54.6 µM, a growth at 5 µM [10] of 50% and a GI50 [18] of 90.9 µM. It also gave an IC50 [18] of 60.3 µM, a GI50 [19] of 83.1 µM and an IC50 [19] of 70.1 µM. It also gave a growth at 5 µM [11] of 52%, a growth at 100 µM [1] of 1% and an IC50 [9] of 10 µM. For the same molecule, the GI50 [20] was 128 µM, the IC50 [20] was 79.8 µM and the growth at 20 µM [12] was 85%. The IC50 [13] was 36 µM, the GI50 [21] was 202 µM and the IC50 [21] was 75.9 µM. For the same molecule, the GI50 [22] was 117 µM, the IC50 [22] was 78.7 µM and the growth at 100 µM [2] was 22%. For the same molecule, the GI50 [23] was 80.6 µM, the IC50 [23] was 73.7 µM and the solubility [7] was “Soluble”. The solubility [8] was “Soluble” and the growth at 100 µM [3] was 7%.
Molecule COc1cccc2c1C(=O)c1c(O)c3c(c(O)c1C2=O)C[C@@](O)(C(=O)CO)C[C@@H]3O[C@H]1C[C@H](N)[C@@H](O)[C@H](C)O1 [EPIRUBICIN] has a growth at 0.01 µM [24] of 64%, a growth at 1.5 µM [25] of 66% and a growth at 0.005 µM [26] of 91%.
Work on Oc1ccc(/C=C/c2cc(O)cc(O)c2)cc1 [RESVERATROL] yielded an IC50 [4] of 10 µM, an Activity [5] of 66% and a growth at 10 µM [5] of 67%. For the same molecule, the growth at 10 µM [6] was 38%, the IC50 [9] was 15 µM and the growth at 20 µM [12] was 100%. It also gave an IC50 [13] of 40 µM.
